# Measured values: ChEMBL document CHEMBL1149634, “1-Acylthiosemicarbazides, 1,2,4-triazole-5(4H)-thiones, 1,3,4-thiadiazoles and hydrazones containing 5-methyl-2-benzoxazolinones: synthesis, analgesic-anti-inflammatory and antimicrobial activities” (2007)
# Assays:
# Mus musculus [1] = species on record: Mus musculus; experiment: animal or person; details: ip, read-out: Inhibition
# Mus musculus [2] = experiment: Antiinflammatory activity against carrageenan-induced hind paw oedema in mouse assessed as inhibition of swelling thickness at 10 mg/kg, po after 180 mins; type: functional; details: 3 h
# How it was run: (§1)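 Fasted mice (n = 5–6) were dosed orally with the sample in 0.5% CMC/water. One hour later, carrageenan (0.5 mg/25 µl in 154 mM saline) was injected subplantar into the right hind paw. The right-minus-left footpad thickness difference was measured with dial gauge callipers every 90 min over 6 h. Inhibition % is calculated versus vehicle control; mean ± SEM, Student's t test.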
# Mus musculus [3] = experiment: Antiinflammatory activity against carrageenan-induced hind paw oedema in mouse assessed as inhibition of swelling thickness at 10 mg/kg, po after 270 mins; type: functional; details: 4.5 h
# How it was run: as §1
# Mus musculus [4] = experiment: Antiinflammatory activity against carrageenan-induced hind paw oedema in mouse assessed as inhibition of swelling thickness at 10 mg/kg, po after 360 mins; type: functional; details: 6 h
# How it was run: as §1
# Mus musculus [5] = species on record: Mus musculus; experiment: animal or person; details: po, 1.5 h, read-out: Inhibition
# Mus musculus [6] = experiment: Analgesic activity in mouse assessed as inhibition of hind paw lick at 100 mg/kg, ip by hot plate test; type: functional; details: route intraperitoneal
# Mus musculus [7] = experiment: Analgesic activity in mouse assessed as inhibition of acetic acid induced-abdominal writhing at 100 mg/kg, ip by Koster test; type: functional; details: Abdomen, route intraperitoneal
# Mus musculus [8] = experiment: Antiinflammatory activity against carrageenan-induced hind paw oedema in mouse assessed as inhibition of swelling thickness at 100 mg/kg, po after 90 mins; type: functional; details: 1.5 h
# How it was run: as §1
# Mus musculus [9] = experiment: Antiinflammatory activity against carrageenan-induced hind paw oedema in mouse assessed as inhibition of swelling thickness at 200 mg/kg, po after 90 mins; type: functional; details: 1.5 h
# How it was run: as §1
# Mus musculus [10] = experiment: Antiinflammatory activity against carrageenan-induced hind paw oedema in mouse assessed as inhibition of swelling thickness at 100 mg/kg, po after 180 mins; type: functional; details: 3 h
# How it was run: as §1
# Mus musculus [11] = experiment: Antiinflammatory activity against carrageenan-induced hind paw oedema in mouse assessed as swelling thickness at 50 mg/kg, po after 180 mins; type: functional
# How it was run: as §1
# Mus musculus [12] = experiment: Antiinflammatory activity against carrageenan-induced hind paw oedema in mouse assessed as inhibition of swelling thickness at 200 mg/kg, po after 180 mins; type: functional; details: 3 h
# How it was run: as §1
# Mus musculus [13] = experiment: Antiinflammatory activity against carrageenan-induced hind paw oedema in mouse assessed as inhibition of swelling thickness at 100 mg/kg, po after 270 mins; type: functional; details: 4.5 h
# How it was run: as §1
# Mus musculus [14] = experiment: Antiinflammatory activity against carrageenan-induced hind paw oedema in mouse assessed as swelling thickness at 50 mg/kg, po after 270 mins; type: functional
# How it was run: as §1
# Mus musculus [15] = experiment: Antiinflammatory activity against carrageenan-induced hind paw oedema in mouse assessed as inhibition of swelling thickness at 200 mg/kg, po after 270 mins; type: functional; details: 4.5 h
# How it was run: as §1
# Mus musculus [16] = experiment: Antiinflammatory activity against carrageenan-induced hind paw oedema in mouse assessed as swelling thickness at 50 mg/kg, po after 360 mins; type: functional
# How it was run: as §1
# Mus musculus [17] = experiment: Antiinflammatory activity against carrageenan-induced hind paw oedema in mouse assessed as inhibition of swelling thickness at 200 mg/kg, po after 360 mins; type: functional; details: 6 h
# How it was run: as §1
# Staphylococcus aureus = experiment: Antibacterial activity against Staphylococcus aureus ATCC 29213 after 24 hrs by broth microdilution test; type: functional; details: ATCC 29213, 24 h
# How it was run: (§2)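 NCCLS broth microdilution in Mueller-Hinton broth with an inoculum of 5 × 10^5 cfu/mL. Compounds were dissolved in DMSO, diluted in sterile water, and tested as twofold dilutions from 512 to 0.5 µg/mL. Plates were incubated at 35 °C for 24 h. MIC is the lowest concentration preventing visible growth.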
# Enterococcus faecalis = experiment: Antibacterial activity against Enterococcus faecalis ATCC 29212 after 24 hrs by broth microdilution test; type: functional; details: ATCC 29212, 24 h
# How it was run: as §2
# Escherichia coli = experiment: Antibacterial activity against Escherichia coli ATCC 25922 after 24 hrs by broth microdilution test; type: functional; details: ATCC 25922, 24 h
# How it was run: as §2
# Pseudomonas aeruginosa = experiment: Antibacterial activity against Pseudomonas aeruginosa ATCC 27853 after 24 hrs by broth microdilution test; type: functional; details: ATCC 27853, 24 h
# How it was run: as §2
# Candida albicans = experiment: Antifungal activity against Candida albicans ATCC 90028 after 48 hrs by broth microdilution test; type: functional; details: ATCC 90028, 48 h
# How it was run: (§3)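 Yeasts tested by NCCLS M27-A broth microdilution in RPMI 1640 (with L-glutamine, without sodium bicarbonate) with an inoculum of 0.5–2.5 × 10^3 cfu/mL. Compounds were prepared from DMSO solution diluted in water as twofold dilutions from 512 to 0.5 µg/mL. Plates were incubated at 35 °C for 48 h. MIC is the lowest concentration giving no visible growth.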
# Pichia kudriavzevii = experiment: Antifungal activity against Candida krusei ATCC 6258 after 48 hrs by broth microdilution test; type: functional; details: ATCC 6258, 48 h
# How it was run: as §3
# Candida parapsilosis = experiment: Antifungal activity against Candida parapsilosis ATCC 22019 after 48 hrs by broth microdilution test; type: functional; details: Lodderomyces parapsilosis, ATCC 22019, 48 h
# How it was run: as §3
# Mus musculus [18] = experiment: Antiinflammatory activity against carrageenan-induced hind paw oedema in mouse assessed as inhibition of swelling thickness at 50 mg/kg, po after 90 mins; type: functional; details: 1.5 h
# How it was run: as §1
# Mus musculus [19] = experiment: Analgesic activity in mouse assessed as inhibition of acetic acid induced-abdominal writhing at 200 mg/kg, ip by Koster test; type: functional; details: Abdomen, route intraperitoneal
compound,measurement,setting,value
CN1CC[C@]23c4c5ccc(O)c4O[C@H]2[C@@H](O)C=C[C@H]3[C@H]1C5 [MORPHINE],inhibition in vivo at 10 mg/kg,Mus musculus [1],50.7%
COc1ccc2c(c1)c(CC(=O)O)c(C)n2C(=O)c1ccc(Cl)cc1 [INDOMETHACIN],inhibition in vivo at 10 mg/kg,Mus musculus [2],43%
same,inhibition in vivo at 10 mg/kg,Mus musculus [3],46.3%
same,inhibition in vivo at 10 mg/kg,Mus musculus [4],41.6%
same,inhibition in vivo at 10 mg/kg,Mus musculus [5],42%
CCNc1nnc(Cn2c(=O)oc3ccc(C)cc32)s1,inhibition in vivo at 100 mg/kg,Mus musculus [6],25.4%
same,inhibition in vivo at 100 mg/kg,Mus musculus [7],68.5%
same,inhibition in vivo at 100 mg/kg,Mus musculus [8],84.8%
same,inhibition in vivo at 200 mg/kg,Mus musculus [9],85.3%
same,inhibition in vivo at 100 mg/kg,Mus musculus [10],33.8%
same,Activity,Mus musculus [11],90.1%
same,inhibition in vivo at 200 mg/kg,Mus musculus [12],71.3%
same,inhibition in vivo at 100 mg/kg,Mus musculus [13],7.1%
same,Activity,Mus musculus [14],102.8%
same,inhibition in vivo at 200 mg/kg,Mus musculus [15],45.4%
same,Activity,Mus musculus [16],94%
same,inhibition in vivo at 200 mg/kg,Mus musculus [17],11.1%
same,MIC,Staphylococcus aureus,512 µg/mL
same,MIC,Enterococcus faecalis,> 512 µg/mL
same,MIC,Escherichia coli,512 µg/mL
same,MIC,Pseudomonas aeruginosa,512 µg/mL
same,MIC,Candida albicans,512 µg/mL
same,MIC,Pichia kudriavzevii,512 µg/mL
same,MIC,Candida parapsilosis,256 µg/mL
same,inhibition in vivo at 50 mg/kg,Mus musculus [18],7.9%
CC(=O)Oc1ccccc1C(=O)O [ASPIRIN],inhibition in vivo at 200 mg/kg,Mus musculus [19],65.7%
